Source: ChEMBL document CHEMBL2331493, “Chemical tagging of a drug target using 5-sulfonyl tetrazole” (Bioorg Med Chem Lett, 2013)
Activity calls are given as the source filed them. No cut-off for these calls is given here.

Columns and labels:
[1] = molecular target: Peptidyl-prolyl cis-trans isomerase A (Homo sapiens) (UniProt P62937); assay: Binding affinity to cyclophilin A in human Jurkat cell lysates at 1.1 uM after 24 hrs by Western blot analysis
[2] = molecular target: Peptidyl-prolyl cis-trans isomerase A (Homo sapiens) (UniProt P62937); assay: Binding affinity to biotin-tagged cyclophilin A in human Jurkat cell lysates at 1.1 uM after 24 hrs by SDS-PAGE analysis
Method in brief: (§1)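 Biotinylated probe incubated with a lysate of Jurkat cells (human leukemia T cells). The lysate was then mixed with streptavidin beads to pull down proteins with affinity for the probe. Bead-captured proteins were resolved by SDS–PAGE, and protein bands were read out.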

[3] = molecular target: Peptidyl-prolyl cis-trans isomerase A (Homo sapiens) (UniProt P62937); assay: Binding affinity to cyclophilin A in human Jurkat cell lysates at 1.1 uM after 24 hrs by SDS-PAGE analysis in presence of cyclosporine A
[4] = molecular target: Peptidyl-prolyl cis-trans isomerase A (Homo sapiens) (UniProt P62937); assay: Binding affinity to cyclophilin A in human Jurkat cell lysates at 1.1 uM after 24 hrs by SDS-PAGE analysis; method in brief: as §1
[5] = molecular target: Peptidyl-prolyl cis-trans isomerase A (Homo sapiens) (UniProt P62937); assay: Binding affinity to cyclophilin A in human Jurkat cell lysates at 1.1 uM after 24 hrs by SDS-PAGE analysis in presence of N-ethylmaleimide

Chain of Peptidyl-prolyl cis-trans isomerase A (Homo sapiens) (P62937 whole entry, looked up): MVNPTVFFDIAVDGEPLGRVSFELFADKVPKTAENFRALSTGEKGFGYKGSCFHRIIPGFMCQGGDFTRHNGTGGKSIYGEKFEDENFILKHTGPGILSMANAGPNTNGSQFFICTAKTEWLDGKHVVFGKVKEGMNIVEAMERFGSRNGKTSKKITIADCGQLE

Row | SMILES | Activity [1] | Activity [2] | Activity [3] | Activity [4] | Activity [5]
1 | CC[C@@H]1NC(=O)[C@H]([C@H](O)[C@H](C)C/C=N\OCC(=O)NCCCC(=O)NCCCCNC(=O)CCSc2nnnn2CCCCCNC(=O)CCCC[C@@H]2SC[C@@H]3NC(=O)N[C@@H]32)N(C)C(=O)[C@H](C(C)C)N(C)C(=O)[C@H](CC(C)C)N(C)C(=O)[C@H](CC(C)C)N(C)C(=O)[C@@H](C)NC(=O)[C@H](C)NC(=O)[C@H](CC(C)C)N(C)C(=O)[C@H](C(C)C)NC(=O)[C@H](CC(C)C)N(C)C(=O)CN(C)C1=O | Active | inactive | inactive | Active | –
2 | CC(C)(C)OC(=O)NCCCC(=O)NCCCCNC(=O)CCSc1nnnn1CCCCCNC(=O)CCCC[C@@H]1SC[C@@H]2NC(=O)N[C@@H]21 | – | – | – | inactive | –
3 | CC(C)(C)OC(=O)NCCCC(=O)NCCCCNC(=O)CCS(=O)(=O)c1nnnn1CCCCCNC(=O)CCCC[C@@H]1SC[C@@H]2NC(=O)N[C@@H]21 | – | – | – | inactive | –
4 | CC[C@@H]1NC(=O)[C@H]([C@H](O)[C@H](C)C/C=N\OCC(=O)NCCCC(=O)NCCCCNC(=O)CCS(=O)(=O)c2nnnn2CCCCCNC(=O)CCCC[C@@H]2SC[C@@H]3NC(=O)N[C@@H]32)N(C)C(=O)[C@H](C(C)C)N(C)C(=O)[C@H](CC(C)C)N(C)C(=O)[C@H](CC(C)C)N(C)C(=O)[C@@H](C)NC(=O)[C@H](C)NC(=O)[C@H](CC(C)C)N(C)C(=O)[C@H](C(C)C)NC(=O)[C@H](CC(C)C)N(C)C(=O)CN(C)C1=O | Active | – | inactive | Active | Active
